The source made the active and inactive calls. The calls are words filed in the database; no cut-off is given here.
How the values were obtained:
[1] = molecular target: Cyclin-dependent kinase 13 (Homo sapiens, UniProt Q14004); experiment: Inhibition of CHED in human HeLa cells lysate at 10 uM pre incubated for 15 mins followed by ADP acyl phosphate probe addition and measured after 10 mins by LC-MS/MS analysis relative to control; type: subcellular; conditions: time 25.0 min
Summary of the method: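 KiNativ profiling in HeLa lysate (5 mg/mL total protein). Lysate incubated 15 min with inhibitor at 50, 10, 2, 0.8 or 0 μM. ATP or ADP acylphosphate probe then added (5 μM final) and reacted 10 min. Reaction stopped with urea and analysed by targeted MS, using up to four fragment ions per kinase peptide-probe conjugate. % inhibition taken against untreated lysate. Run in duplicate.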

[2] = molecular target: Serine/threonine-protein kinase Nek8 (Homo sapiens) (UniProt Q86SG6); experiment: Inhibition of NEK8 in human HeLa cells lysate at 10 uM pre incubated for 15 mins followed by ADP acyl phosphate probe addition and measured after 10 mins by LC-MS/MS analysis relative to control; type: subcellular; conditions: time 25.0 min
[3] = molecular target: Epidermal growth factor receptor (Homo sapiens, UniProt P00533); experiment: Inhibition of EGFR in human HeLa cells lysate at 10 uM pre incubated for 15 mins followed by ATP acyl phosphate probe addition and measured after 10 mins by LC-MS/MS analysis relative to control; type: subcellular; conditions: time 25.0 min
HeLa = experiment: Antitumor activity against human HeLa cells xenografted in NOD/SCID mouse assessed as reduction tumor growth at 50 mg/kg, ip administered on day 14 post implantation measured after 28 days; type: functional, organism-based; conditions: time 14.0 day
Summary of the method: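 HeLa cells (5×10^5, in DMEM) were injected s.c. into the right flank of 6-week-old Nod/Scid mice on day 0. Dosing was 50 mg/kg i.p. twice daily, starting on day 1, 7 or 14 and continuing to day 28; controls received carrier. 6 mice per treated group. Tumors were measured every 2–3 days.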

[4] = molecular target: Calcium/calmodulin-dependent protein kinase type II subunit gamma (Homo sapiens, UniProt Q13555); experiment: Inhibition of CAMK2g in human HeLa cells lysate pre incubated for 15 mins followed by ADP acyl phosphate probe addition and measured after 10 mins by LC-MS/MS analysis; type: subcellular
Summary of the method: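 KiNativ-type profiling in HeLa lysate (5 mg/mL total protein). Lysate preincubated 15 min with inhibitor at 50, 10, 2, 0.8 or 0 μM, then ATP or ADP acylphosphate probe added (5 μM final) for 10 min. Reaction stopped with urea and analysed by targeted MS, using up to four fragment ions per kinase peptide-probe conjugate. % inhibition calculated against untreated lysate. Duplicate reactions.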

eIF-2-alpha kinase GCN2 = eIF-2-alpha kinase GCN2 (Homo sapiens, UniProt Q9P2K8); experiment: Inhibition of GCN2 in human HeLa cells lysate at 2 uM pre incubated for 15 mins followed by ATP acyl phosphate probe addition and measured after 10 mins by LC-MS/MS analysis relative to control; type: subcellular; conditions: time 25.0 min
[5] = molecular target: Serine/threonine-protein kinase Chk2 (Homo sapiens, UniProt O96017); experiment: Inhibition of CHK2 in human HeLa cells lysate at 2 uM pre incubated for 15 mins followed by ADP acyl phosphate probe addition and measured after 10 mins by LC-MS/MS analysis relative to control; type: subcellular; conditions: time 25.0 min
[6] = molecular target: Mitogen-activated protein kinase 3 (Homo sapiens, UniProt P27361); experiment: Inhibition of ERK1 in human HeLa cells lysate pre incubated for 15 mins followed by ADP acyl phosphate probe addition and measured after 10 mins by LC-MS/MS analysis; type: subcellular
[7] = molecular target: Serine/threonine-protein kinase PLK4 (Homo sapiens, UniProt O00444); experiment: Binding affinity to PLK4 (unknown origin) assessed as dissociation constant by ATP-competition binding assay
[8] = molecular target: Phosphatidylinositol 5-phosphate 4-kinase type-2 beta (Homo sapiens, UniProt P78356); experiment: Inhibition of PIP5K2B in human HeLa cells lysate pre incubated for 15 mins followed by ATP acyl phosphate probe addition and measured after 10 mins by LC-MS/MS analysis; type: subcellular
[9] = molecular target: Serine/threonine-protein kinase/endoribonuclease IRE1 (Homo sapiens, UniProt O75460); experiment: Inhibition of IRE1 in human HeLa cells lysate at 10 uM pre incubated for 15 mins followed by ADP acyl phosphate probe addition and measured after 10 mins by LC-MS/MS analysis relative to control; type: subcellular; conditions: time 25.0 min
[10] = Inhibition of PKD1/2 in human HeLa cells lysate at 50 uM pre incubated for 15 mins followed by ATP acyl phosphate probe addition and measured after 10 mins by LC-MS/MS analysis relative to control; conditions: 25 min, condition cancer
Lewis lung carcinoma = experiment: Antitumor activity against PML knock down mouse LL2 cells allografted in C57Bl/6 mouse assessed as reduction tumor growth at 50 mg/kg, ip administered on day 7 post implantation measured after 17 days; type: functional, organism-based; conditions: time 10.0 day
[11] = molecular target: T1, DNA-dependent protein kinase catalytic subunit (Homo sapiens, UniProt P78527); experiment: Inhibition of PRKDC in human HeLa cells lysate at 2 uM pre incubated for 15 mins followed by ATP acyl phosphate probe addition and measured after 10 mins by LC-MS/MS analysis relative to control; type: subcellular; conditions: time 25.0 min
T1 sequence (P78527 whole entry): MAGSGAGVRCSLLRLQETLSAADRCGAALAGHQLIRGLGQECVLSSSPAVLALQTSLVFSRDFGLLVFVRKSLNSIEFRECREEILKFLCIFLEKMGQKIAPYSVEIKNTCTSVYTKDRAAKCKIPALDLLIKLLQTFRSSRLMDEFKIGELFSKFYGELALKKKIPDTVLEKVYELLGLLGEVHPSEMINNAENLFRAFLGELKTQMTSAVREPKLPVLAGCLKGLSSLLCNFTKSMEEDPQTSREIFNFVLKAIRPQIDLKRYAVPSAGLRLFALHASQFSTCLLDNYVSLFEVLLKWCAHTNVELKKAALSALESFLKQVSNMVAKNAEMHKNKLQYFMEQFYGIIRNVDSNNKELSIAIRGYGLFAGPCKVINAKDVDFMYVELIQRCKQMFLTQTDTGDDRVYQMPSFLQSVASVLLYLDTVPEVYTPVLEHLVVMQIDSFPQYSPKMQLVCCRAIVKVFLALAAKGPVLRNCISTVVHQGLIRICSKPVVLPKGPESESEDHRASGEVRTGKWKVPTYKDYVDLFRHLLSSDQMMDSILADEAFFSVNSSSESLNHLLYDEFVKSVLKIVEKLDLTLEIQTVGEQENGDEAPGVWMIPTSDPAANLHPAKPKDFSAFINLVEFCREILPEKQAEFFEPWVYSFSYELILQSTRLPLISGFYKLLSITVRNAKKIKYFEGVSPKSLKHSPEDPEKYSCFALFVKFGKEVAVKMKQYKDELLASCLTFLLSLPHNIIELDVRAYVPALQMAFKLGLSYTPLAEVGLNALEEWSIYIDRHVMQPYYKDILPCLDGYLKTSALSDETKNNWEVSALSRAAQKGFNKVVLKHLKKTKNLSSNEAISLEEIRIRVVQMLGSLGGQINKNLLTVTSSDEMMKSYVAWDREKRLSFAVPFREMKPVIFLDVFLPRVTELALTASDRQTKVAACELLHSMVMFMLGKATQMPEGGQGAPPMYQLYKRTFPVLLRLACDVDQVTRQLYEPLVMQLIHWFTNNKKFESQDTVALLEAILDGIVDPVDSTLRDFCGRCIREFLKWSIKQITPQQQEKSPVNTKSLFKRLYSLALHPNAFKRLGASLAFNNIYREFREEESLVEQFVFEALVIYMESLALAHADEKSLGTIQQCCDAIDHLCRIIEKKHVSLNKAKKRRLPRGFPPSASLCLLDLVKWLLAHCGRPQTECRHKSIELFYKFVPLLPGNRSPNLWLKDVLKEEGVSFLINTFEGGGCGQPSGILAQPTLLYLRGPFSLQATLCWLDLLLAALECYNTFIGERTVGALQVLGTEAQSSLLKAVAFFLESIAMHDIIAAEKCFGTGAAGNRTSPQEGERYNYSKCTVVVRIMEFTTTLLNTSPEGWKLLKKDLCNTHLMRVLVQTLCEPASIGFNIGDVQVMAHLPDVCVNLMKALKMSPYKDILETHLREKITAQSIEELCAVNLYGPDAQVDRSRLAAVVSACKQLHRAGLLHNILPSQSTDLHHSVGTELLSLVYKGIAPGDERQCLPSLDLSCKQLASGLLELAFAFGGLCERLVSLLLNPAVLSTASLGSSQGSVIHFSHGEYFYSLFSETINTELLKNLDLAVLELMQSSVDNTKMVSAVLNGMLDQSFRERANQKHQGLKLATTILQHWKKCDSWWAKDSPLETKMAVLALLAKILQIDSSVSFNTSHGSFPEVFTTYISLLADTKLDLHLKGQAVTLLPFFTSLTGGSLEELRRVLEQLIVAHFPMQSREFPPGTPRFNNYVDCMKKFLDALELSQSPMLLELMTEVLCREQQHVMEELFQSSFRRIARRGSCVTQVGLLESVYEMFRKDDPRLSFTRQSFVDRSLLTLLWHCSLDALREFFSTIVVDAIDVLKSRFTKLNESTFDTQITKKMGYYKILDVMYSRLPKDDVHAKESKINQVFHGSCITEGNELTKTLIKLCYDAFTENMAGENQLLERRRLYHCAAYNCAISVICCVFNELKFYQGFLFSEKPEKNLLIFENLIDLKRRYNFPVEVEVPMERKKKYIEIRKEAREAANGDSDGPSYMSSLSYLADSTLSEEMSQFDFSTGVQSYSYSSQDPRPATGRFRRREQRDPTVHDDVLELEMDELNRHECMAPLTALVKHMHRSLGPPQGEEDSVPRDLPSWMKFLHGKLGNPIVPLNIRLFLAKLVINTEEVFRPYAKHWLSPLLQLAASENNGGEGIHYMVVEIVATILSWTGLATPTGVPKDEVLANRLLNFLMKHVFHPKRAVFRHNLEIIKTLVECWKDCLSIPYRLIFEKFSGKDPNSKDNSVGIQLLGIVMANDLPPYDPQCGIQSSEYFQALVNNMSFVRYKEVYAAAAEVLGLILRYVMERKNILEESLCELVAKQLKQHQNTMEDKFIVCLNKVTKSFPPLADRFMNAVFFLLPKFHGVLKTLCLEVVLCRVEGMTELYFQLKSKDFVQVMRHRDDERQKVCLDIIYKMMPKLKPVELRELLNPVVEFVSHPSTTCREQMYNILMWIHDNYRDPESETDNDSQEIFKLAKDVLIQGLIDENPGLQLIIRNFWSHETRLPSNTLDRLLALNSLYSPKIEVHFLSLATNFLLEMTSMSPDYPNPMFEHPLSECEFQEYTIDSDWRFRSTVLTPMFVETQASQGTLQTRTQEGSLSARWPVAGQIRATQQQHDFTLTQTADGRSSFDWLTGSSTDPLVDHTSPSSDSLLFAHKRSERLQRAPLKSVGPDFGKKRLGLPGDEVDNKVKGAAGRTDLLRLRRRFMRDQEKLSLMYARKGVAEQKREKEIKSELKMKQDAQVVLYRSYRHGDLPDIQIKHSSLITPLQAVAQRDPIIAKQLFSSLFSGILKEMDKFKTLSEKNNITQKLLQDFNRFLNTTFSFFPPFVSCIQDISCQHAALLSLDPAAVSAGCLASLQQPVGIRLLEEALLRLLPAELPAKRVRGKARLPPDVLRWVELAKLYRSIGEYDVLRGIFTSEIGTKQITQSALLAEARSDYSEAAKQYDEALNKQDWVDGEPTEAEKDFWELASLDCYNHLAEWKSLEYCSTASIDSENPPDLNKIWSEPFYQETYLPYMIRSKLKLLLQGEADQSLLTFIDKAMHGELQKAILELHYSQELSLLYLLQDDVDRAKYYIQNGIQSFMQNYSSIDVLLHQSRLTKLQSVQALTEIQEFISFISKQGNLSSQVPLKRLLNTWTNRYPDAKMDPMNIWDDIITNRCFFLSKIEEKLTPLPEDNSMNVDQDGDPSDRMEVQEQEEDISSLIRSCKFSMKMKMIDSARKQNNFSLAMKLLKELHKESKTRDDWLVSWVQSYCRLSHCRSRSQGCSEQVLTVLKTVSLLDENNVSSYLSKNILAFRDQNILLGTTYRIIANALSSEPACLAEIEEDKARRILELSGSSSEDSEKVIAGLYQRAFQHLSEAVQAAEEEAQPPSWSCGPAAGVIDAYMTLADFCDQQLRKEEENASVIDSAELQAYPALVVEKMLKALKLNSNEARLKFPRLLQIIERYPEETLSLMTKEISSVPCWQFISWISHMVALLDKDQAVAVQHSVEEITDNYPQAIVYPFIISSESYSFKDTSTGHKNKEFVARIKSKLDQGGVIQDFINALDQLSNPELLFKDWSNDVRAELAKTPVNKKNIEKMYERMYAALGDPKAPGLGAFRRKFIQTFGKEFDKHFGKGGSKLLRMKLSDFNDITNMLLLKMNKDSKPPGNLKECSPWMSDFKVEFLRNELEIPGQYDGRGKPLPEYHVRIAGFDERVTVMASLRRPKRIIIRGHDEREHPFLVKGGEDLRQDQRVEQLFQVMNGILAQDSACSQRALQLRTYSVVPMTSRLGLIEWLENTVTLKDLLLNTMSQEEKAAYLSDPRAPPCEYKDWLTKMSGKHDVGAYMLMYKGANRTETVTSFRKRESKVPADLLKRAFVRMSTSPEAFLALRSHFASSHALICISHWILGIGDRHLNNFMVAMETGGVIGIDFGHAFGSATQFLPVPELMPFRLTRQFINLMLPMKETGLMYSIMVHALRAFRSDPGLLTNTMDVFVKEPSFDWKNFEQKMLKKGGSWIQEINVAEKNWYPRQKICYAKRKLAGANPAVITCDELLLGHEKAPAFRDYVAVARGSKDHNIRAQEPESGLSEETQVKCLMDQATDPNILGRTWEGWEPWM

[12] = molecular target: Mitogen-activated protein kinase kinase kinase 5 (Homo sapiens) (UniProt Q99683); experiment: Inhibition of MAP3K5 in human HeLa cells lysate at 2 uM pre incubated for 15 mins followed by ATP acyl phosphate probe addition and measured after 10 mins by LC-MS/MS analysis relative to control; type: subcellular; conditions: time 25.0 min
[13] = molecular target: Ephrin type-B receptor 4 (Homo sapiens) (UniProt P54760); experiment: Inhibition of EphB4 in human HeLa cells lysate at 10 uM pre incubated for 15 mins followed by ATP acyl phosphate probe addition and measured after 10 mins by LC-MS/MS analysis relative to control; type: subcellular; conditions: time 25.0 min
Ephrin type-B receptor 4 (Homo sapiens), sequence (P54760 whole entry): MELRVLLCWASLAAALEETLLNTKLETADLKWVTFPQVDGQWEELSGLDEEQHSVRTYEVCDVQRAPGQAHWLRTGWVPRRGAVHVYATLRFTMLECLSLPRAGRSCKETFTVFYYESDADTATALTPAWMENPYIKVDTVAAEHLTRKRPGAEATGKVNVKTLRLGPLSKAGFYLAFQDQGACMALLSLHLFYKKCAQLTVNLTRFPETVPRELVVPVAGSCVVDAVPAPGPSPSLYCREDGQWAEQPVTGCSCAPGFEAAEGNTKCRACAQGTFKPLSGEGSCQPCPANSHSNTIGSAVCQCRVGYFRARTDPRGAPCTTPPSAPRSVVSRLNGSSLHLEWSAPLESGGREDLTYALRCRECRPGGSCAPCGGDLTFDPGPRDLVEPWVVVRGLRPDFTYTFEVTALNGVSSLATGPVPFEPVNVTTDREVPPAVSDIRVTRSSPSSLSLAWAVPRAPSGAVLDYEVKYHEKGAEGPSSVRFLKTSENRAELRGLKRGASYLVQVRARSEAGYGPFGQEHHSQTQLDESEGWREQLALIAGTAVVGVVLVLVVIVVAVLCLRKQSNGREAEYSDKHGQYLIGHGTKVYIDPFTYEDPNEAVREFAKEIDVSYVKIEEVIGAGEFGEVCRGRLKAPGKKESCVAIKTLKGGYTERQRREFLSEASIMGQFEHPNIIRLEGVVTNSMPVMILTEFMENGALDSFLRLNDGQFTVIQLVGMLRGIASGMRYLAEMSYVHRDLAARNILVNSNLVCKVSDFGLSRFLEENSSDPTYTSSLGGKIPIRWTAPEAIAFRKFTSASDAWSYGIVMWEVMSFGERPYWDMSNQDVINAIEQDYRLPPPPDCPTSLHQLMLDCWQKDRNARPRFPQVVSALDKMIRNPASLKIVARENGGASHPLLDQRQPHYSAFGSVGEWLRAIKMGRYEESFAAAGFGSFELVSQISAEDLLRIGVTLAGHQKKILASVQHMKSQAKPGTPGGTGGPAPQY

[14] = molecular target: T1, DNA-dependent protein kinase catalytic subunit; experiment: Inhibition of PRKDC in human HeLa cells lysate pre incubated for 15 mins followed by ATP acyl phosphate probe addition and measured after 10 mins by LC-MS/MS analysis; type: subcellular
[15] = molecular target: 1-phosphatidylinositol 3-phosphate 5-kinase (Homo sapiens, UniProt Q9Y2I7); experiment: Inhibition of PIP5K3 in human HeLa cells lysate pre incubated for 15 mins followed by ATP acyl phosphate probe addition and measured after 10 mins by LC-MS/MS analysis; type: subcellular
[16] = molecular target: Serine/threonine-protein kinase Nek7 (Homo sapiens, UniProt Q8TDX7); experiment: Inhibition of NEK7 in human HeLa cells lysate at 10 uM pre incubated for 15 mins followed by ADP acyl phosphate probe addition and measured after 10 mins by LC-MS/MS analysis relative to control; type: subcellular; conditions: time 25.0 min
[17] = molecular target: Serine/threonine-protein kinase Chk1 (Homo sapiens, UniProt O14757); experiment: Inhibition of CHK1 inactive site in human HeLa cells lysate pre incubated for 15 mins followed by ATP acyl phosphate probe addition and measured after 10 mins by LC-MS/MS analysis; type: subcellular
[18] = molecular target: Protein kinase C iota type (Homo sapiens, UniProt P41743); experiment: Inhibition of PKCiota in human HeLa cells lysate pre incubated for 15 mins followed by ADP acyl phosphate probe addition and measured after 10 mins by LC-MS/MS analysis; type: subcellular
[19] = molecular target: Dual specificity mitogen-activated protein kinase kinase 7 (Homo sapiens, UniProt O14733); experiment: Inhibition of MAP2K7 in human HeLa cells lysate pre incubated for 15 mins followed by ADP acyl phosphate probe addition and measured after 10 mins by LC-MS/MS analysis; type: subcellular
[20] = Inhibition of PRKX/PRKY in human HeLa cells lysate pre incubated for 15 mins followed by ADP acyl phosphate probe addition and measured after 10 mins by LC-MS/MS analysis; type: subcellular

## CCOc1cc(N2CCC(O)CC2)ccc1Nc1ncc2c(n1)N(C)c1ccccc1C(=O)N2C
[1]
  inhibition: 10.7%
[2]
  inhibition: -0.8%
[3]
  inhibition: -5%
HeLa
  Activity: Active
[4]
  IC50: > 50 µM
eIF-2-alpha kinase GCN2
  inhibition: 0.2%
[5]
  inhibition: 7.6%
[6]
  IC50: > 50 µM
[7]
  Kd: 0.6 µM
[8]
  IC50: > 50 µM
[9]
  inhibition: 15.6%
[10]
  inhibition at 50 µM: 13.9%
Lewis lung carcinoma
  Activity: inactive
[11]
  inhibition: 0.6%
[12]
  inhibition: -6.5%
[13]
  inhibition: -7.1%
[14]
  IC50: > 50 µM
[15]
  IC50: > 50 µM
[16]
  inhibition: -7.9%
[17]
  IC50: > 50 µM
[18]
  IC50: > 50 µM
[19]
  IC50: > 50 µM
[20]
  IC50: > 50 µM

Reference: ChEMBL document CHEMBL5661979, “Pharmacological inhibition of BMK1 suppresses tumor growth through promyelocytic leukemia protein” (Cancer Cell, 2010)
